Measurements reported in the RNAGym collection of RNA variant scans (doi:10.1126/science.aae0568).
Fewer inactive variants are shown than the library holds.

B1: tRNA (parent)
chain: GUUCCGUUGGCGUAAUGGUAACGCGUCUCCCUCCUAAGGAGAAGACUGCGGGUUCGAGUCCCGUACGGAACG

Variants of: B1
Test: yeast fitness relative to wild type (ratio to wild type); higher = fitter; tRNA-Arg(CCU), competitive growth, 37 C, YPD
Summary of the method: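 Genotype frequency changes were the basis for Darwinian fitness relative to wild type. The frequencies came from 100-nucleotide paired-end sequencing of gene amplicons from the start population and each end population of pooled yeast strains with tRNA-Arg(CCU) gene variants at the native locus. Competition ran in YPD at 37°C for 24 hours in six replicates, genotypes needed ≥ 100 starting reads, and estimates < 0.5 were set to 0.5.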
In the case of C30G C60U, the yeast fitness is reported as 0.552. U7G G23C C30G A36U C61U A65U gave a yeast fitness of 0.527. Variant C5U C30G has a yeast fitness of 0.676. With C24A C61U the yeast fitness was 0.718. In the case of G12A G51C C62A, the yeast fitness is reported as no more than 0.5. For C5U C24U U32A C55G A69U, the yeast fitness was no more than 0.5. In the case of U7C C27U A45U C66U, the yeast fitness is reported as 0.617. Work on U13G G17U U28A G41C U64G yielded a yeast fitness of no more than 0.5. In the case of C4U C27A A43U G51C, the yeast fitness is reported as no more than 0.5. C24U A43U U47G gave a yeast fitness of no more than 0.5. Variant C33A A57U has a yeast fitness of 0.564. For G44A A57U, the yeast fitness was 0.635. Variant C46U U54C A69C has a yeast fitness of 0.778. C5G A45U showed a yeast fitness of 1.01. C22G C27G A37G G38A showed a yeast fitness of 0.532. C27U C34G G50A G68C gave a yeast fitness of no more than 0.5. With C30A G41C G51A the yeast fitness was no more than 0.5. For G25C U28C, the yeast fitness was 0.79. For C30G C49A U54G, the yeast fitness was no more than 0.5. In the case of C5U C22U C31U C49A U59C A69U, the yeast fitness is reported as no more than 0.5. U7C U26C gave a yeast fitness of 0.866. C11G A21U U47A G63C gave a yeast fitness of no more than 0.5. U26G A37G G51C gave a yeast fitness of 0.801. With U13C A43U G56A the yeast fitness was 0.797. G38U A69C showed a yeast fitness of 0.892. G10C C33A C62A showed a yeast fitness of 0.652. In the case of U3C C11U U16C C30G C31G A37U, the yeast fitness is reported as no more than 0.5. C5G U19G C22U U32C A65C C66U showed a yeast fitness of no more than 0.5. Work on A14C C22G U26G C55A A65G yielded a yeast fitness of no more than 0.5. U3G C66G gave a yeast fitness of 0.712. Work on U3A C5G A14G C24A G51C G52C yielded a yeast fitness of no more than 0.5. With A40C C66U the yeast fitness was 0.895. Work on G6A C66U yielded a yeast fitness of 1.03. Variant C5G C27G C55G has a yeast fitness of no more than 0.5. In the case of U19C C24U C31G U35A C61A A69C, the yeast fitness is reported as no more than 0.5. Work on C11A C31G A42U C62A C66U A69U yielded a yeast fitness of no more than 0.5. With C11A C22U C55A the yeast fitness was no more than 0.5. For C4G U59G, the yeast fitness was 0.653. For U13G U54A G68C, the yeast fitness was no more than 0.5. For G6A C24U U32G A40U U64G, the yeast fitness was no more than 0.5. With A14U A15G C31A C34G C61U the yeast fitness was no more than 0.5. A15U C22G C31U A57C U64A G68A gave a yeast fitness of 0.553. Work on A21U U26G A70C yielded a yeast fitness of 0.729. C5U C31U G41C A43C C60G showed a yeast fitness of no more than 0.5. In the case of A21G C60U, the yeast fitness is reported as 0.713. C46A G56A C61A showed a yeast fitness of 0.603. Variant U7A C46G C61U has a yeast fitness of 0.601. Work on U28G G41C U53A yielded a yeast fitness of no more than 0.5. In the case of C11G U35A, the yeast fitness is reported as 0.528. With G6C G68C the yeast fitness was 0.874. Work on C4G C34U C66G yielded a yeast fitness of no more than 0.5. Work on A37G A40G yielded a yeast fitness of 0.912. With C34G A42U G44A A45C G48C U64A the yeast fitness was no more than 0.5. Variant G12A C34A G51U G58A G63U has a yeast fitness of no more than 0.5. Variant C24U C46G A65U has a yeast fitness of 0.782. U16C C33G G39C A69C gave a yeast fitness of no more than 0.5. Work on C27G C55A G58A yielded a yeast fitness of no more than 0.5. Work on C24U U35C G38C C62U A69G yielded a yeast fitness of 0.723. In the case of A40U C66U, the yeast fitness is reported as 0.904. With G38C A45U the yeast fitness was 0.599. With U7C A14G G17A G48C A70U the yeast fitness was no more than 0.5. With C22U A70G the yeast fitness was 0.784. In the case of G6A U16C C27G C33A G38C A42G, the yeast fitness is reported as no more than 0.5. U26G A70U gave a yeast fitness of 0.896. With A15U U19C U47C A65G G68C the yeast fitness was no more than 0.5. C5U U13C C24G U26C A37G G38U U54G C61G gave a yeast fitness of no more than 0.5. A42U C62U showed a yeast fitness of 0.991. With G6U G68C the yeast fitness was 0.794. In the case of C49U A65C A70G, the yeast fitness is reported as 0.768. C22G C46A G48A A57U C60A gave a yeast fitness of 0.576. Variant U8C C24G C55A has a yeast fitness of no more than 0.5. C30U C46U A57U gave a yeast fitness of 0.515. In the case of U16A U54G, the yeast fitness is reported as 0.536. For C4A A14U C29U G68A, the yeast fitness was no more than 0.5. U16C G25U U32C A69C showed a yeast fitness of no more than 0.5. With C5G G9C U47C A65U the yeast fitness was no more than 0.5. With G9C G38A A65G the yeast fitness was 0.519. In the case of G52A G58C, the yeast fitness is reported as 0.801. In the case of C4G A40U, the yeast fitness is reported as 0.754. C5A G25A C29A C30U gave a yeast fitness of 0.758. For A14U A20G C30G A42C, the yeast fitness was no more than 0.5. For G41A A43G C60U, the yeast fitness was 0.507. With G44C G68A the yeast fitness was 0.937. Variant C4A U13A A70G has a yeast fitness of no more than 0.5. A14C A40C G68A gave a yeast fitness of no more than 0.5. Variant C29U G67U A69U has a yeast fitness of no more than 0.5. Work on U7A C55G G58C yielded a yeast fitness of no more than 0.5. For U8C C34G G58C C62U, the yeast fitness was no more than 0.5. With U35G U59A the yeast fitness was 0.646. With C5U A36G C55G the yeast fitness was no more than 0.5. Variant U3G C4U U35A G58A has a yeast fitness of no more than 0.5. For U2A C30U A42G C60G C62G A65G C66U, the yeast fitness was no more than 0.5. C34G A69U A70C gave a yeast fitness of 0.696. For A20G G44A C62U, the yeast fitness was 0.628. C5U U35A G48C C61U showed a yeast fitness of 0.57. Variant C5G A21G G44A G58C has a yeast fitness of 0.616. With U2A C31U the yeast fitness was 0.921. With C11U C24G A70G the yeast fitness was 0.649. For C29U G58A A69U, the yeast fitness was 0.754. In the case of C24U C46U C60U, the yeast fitness is reported as 0.513. With C4G A20U C22G A37C A43C A65G the yeast fitness was no more than 0.5. With C5G U16A C29U A40U G52A A65C the yeast fitness was no more than 0.5. Work on U2C A15C C29U yielded a yeast fitness of no more than 0.5. C27A U35C A37U C49U C55U C60G A65C gave a yeast fitness of no more than 0.5. In the case of U2A U16G A43C U54G, the yeast fitness is reported as no more than 0.5. U16A C22G showed a yeast fitness of 0.989. With G25C C31A A69C the yeast fitness was 0.585. For C5A U13A A45C, the yeast fitness was 0.576. Variant G25A A65G has a yeast fitness of 0.956. C4U U19A C27G A43U C46A C49U showed a yeast fitness of no more than 0.5. In the case of U16G G23A A40U, the yeast fitness is reported as no more than 0.5. In the case of C31U A42G G63C C66U, the yeast fitness is reported as no more than 0.5. Work on C5G A43C G48A U59G yielded a yeast fitness of no more than 0.5. C4G G44A A45C G63A gave a yeast fitness of no more than 0.5. C24G G48A G58C showed a yeast fitness of 0.735. C29A C33G U35C C49U A57C C60A gave a yeast fitness of 0.644. For U3C A40G C46A A69C, the yeast fitness was 0.706. Variant U2G A40G G41C C60G has a yeast fitness of 0.688. For C34U C62G C66G G67U, the yeast fitness was no more than 0.5. Variant A20C U47A G48C has a yeast fitness of 0.526. For G9A C11A C24U C34A A37U C62A C66A, the yeast fitness was no more than 0.5. For C5A C34U G41C A69G, the yeast fitness was no more than 0.5. Work on A15G C31A A70U yielded a yeast fitness of 0.639. Work on A15U A43C G67U yielded a yeast fitness of no more than 0.5. C4U U7A A20G G23A U26G showed a yeast fitness of no more than 0.5. For A21G C34A, the yeast fitness was 0.646. G56C C62U showed a yeast fitness of 0.913. Work on U8A C29U G51C yielded a yeast fitness of 0.571. For G12C C31U G50A, the yeast fitness was 0.677. With C4G G25A C49U G50U G63C the yeast fitness was no more than 0.5. C5U A20C C34A U64C showed a yeast fitness of no more than 0.5. Work on A15C G63A yielded a yeast fitness of 0.61. With U7A A14C C30A A36G C62U G63A A70U the yeast fitness was no more than 0.5. In the case of C33G C62A G63C, the yeast fitness is reported as no more than 0.5. In the case of U2C A40U, the yeast fitness is reported as 1.05. For A40C A42U, the yeast fitness was 0.782. For U2G A70U, the yeast fitness was 0.917. In the case of C34U G50A U59C C62A U64A, the yeast fitness is reported as no more than 0.5. With G18C A21G G23A A43C the yeast fitness was no more than 0.5. C30U C60G C61A A69G gave a yeast fitness of no more than 0.5. U19C G39C G41C gave a yeast fitness of 0.51. In the case of G9A A14U A21U A65G, the yeast fitness is reported as 0.556. G18A A40U A42U A65C showed a yeast fitness of 0.534. C29A C66U gave a yeast fitness of 0.627. For G23C C24G C34G C46U U54G, the yeast fitness was no more than 0.5. With G12A G18A U19C C55U A57C G58C the yeast fitness was 0.638. Work on C5G C11A A20G U28C C33U A70C yielded a yeast fitness of no more than 0.5. Variant C11A C46U has a yeast fitness of 0.712. Variant U53A U59C has a yeast fitness of 0.555. Work on U53C A57G yielded a yeast fitness of 0.79. In the case of A21G C61G C66G, the yeast fitness is reported as no more than 0.5. In the case of U13C A36C C66U, the yeast fitness is reported as no more than 0.5. With A20U C46U A69G the yeast fitness was 0.893. For C11U C24A A43G C62A, the yeast fitness was no more than 0.5. Variant C5G A42C A70C has a yeast fitness of 0.689. In the case of C5A C33A A40C G41A U59A U64A C66G, the yeast fitness is reported as 0.584. In the case of A42U G50A A65C, the yeast fitness is reported as no more than 0.5. U47C G68U showed a yeast fitness of 1.1. Variant G12C C22U U28A has a yeast fitness of 0.52. With A15G C30G A43U C62A the yeast fitness was 0.611. Variant G12C C62G has a yeast fitness of 0.739. With C11G U13G A69C the yeast fitness was 0.531. Work on U16G A37G G51C C62G yielded a yeast fitness of no more than 0.5. C11G C29G C33U C46A C49G G68C gave a yeast fitness of no more than 0.5. Work on U13C G23C C29G A43U G50A A65C yielded a yeast fitness of no more than 0.5. In the case of U26A A42C A45G C49U, the yeast fitness is reported as no more than 0.5. Variant C4U A40U G68C has a yeast fitness of 0.68.
